The results in this text go back to ChEMBL document CHEMBL1149101, “New antibacterial agents derived from the DNA gyrase inhibitor cyclothialidine” (J Med Chem, 2004).

Converted amounts (≈) assume the structure as drawn.

Usually MIC stands for the least concentration at which growth counts as inhibited.

In one assay the test system is Micrococcus luteus. Kind of assay: Minimum inhibitory concentration against Micrococcus luteus ATCC 8340. Format: functional. Summed up: (§1)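 Agar dilution per NCCLS in BB2 agar + 1% Isovitalex + 7.5% sheep blood + menadione, compound added to melted medium at 50 °C. About 10⁴ CFU/spot from diluted overnight cultures, multipoint-inoculated.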
A further assay deals with Neisseria meningitidis. Description: Minimum inhibitory concentration against Neisseria meningitides 69480. The class given is functional. The method in brief:
as §1

The target of assay [1] is DNA gyrase (Escherichia coli) (UniProt P0AES6+P0AES4).
In assay [2] the test system is Staphylococcus aureus. Description: Minimum inhibitory concentration against Staphylococcus aureus Smith. The class given is functional. The note with it: Staphylococcus aureus; read-out: MIC. The method in brief:
(§2)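 NCCLS agar dilution on Mueller–Hinton agar, compound incorporated into melted medium at 50 °C. Inoculum about 10⁴ CFU/spot from diluted overnight cultures, multipoint-applied.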

Assay [3] has as its system Staphylococcus aureus. Kind of assay: Minimum inhibitory concentration against Staphylococcus aureus ATCC 25923. The note with it: Staphylococcus aureus, ATCC 25923; read-out: MIC. Format: functional. The method in brief: as §2
Assay [4] concerns Staphylococcus aureus. Kind of assay: Minimum inhibitory concentration against Staphylococcus aureus 887. The class given is functional. Summed up:
as §1

For another assay, the system named is Streptococcus pyogenes. Kind of assay: Minimum inhibitory concentration against Streptococcus pyogenes b15. The note with it: Streptococcus pyogenes; read-out: MIC.

In the case of `COC(=O)[C@@H]1CSCc2c(OC)cc(O)c(C)c2C(=O)OCC(NC(=O)OC(C)(C)C)C(=O)N1` (stereo partly drawn), the minimal inhibitory concentration (MIC) against Micrococcus luteus was above 128 mg/L; against Neisseria meningitidis it was 128 mg/L (≈ 257 µM). Also, the MNEC in assay [1] was above 1 µg/mL.
In the case of `COC(=O)c1c(C)c(OC)cc(O)c1CSC[C@H](/N=C(/C)S)C(=O)OC`, the MIC with Staphylococcus aureus [2] was 8 mg/L (≈ 19.9 µM); in the assay with Staphylococcus aureus [3] it was 16 mg/L (≈ 39.8 µM). The molecule further showed an MNEC in assay [1] of 0.2 µg/mL.
In the case of `COc1cc(O)c2c(c1C)C(=O)O[C@H](CO)CC/C(S)=N/[C@H](c1nc(C)no1)CSC2`, in assay [1], the MNEC stood at 0.01 µg/mL.
For `COC(=O)[C@@H]1CSCc2c(O)cc(OC)c(C)c2C(=O)OC/C(S)=N/1`, the MIC in the assay with Staphylococcus aureus [2] and in the assay with Staphylococcus aureus [3] was above 64 mg/L in each case. In assay [1], this molecule showed an MNEC of 0.2 µg/mL.
The molecule `COc1cc(O)c2c(c1C)C(=O)O[C@H](CO)C/C(S)=N/[C@H](c1nc(C)no1)CSC2` yielded an MNEC in assay [1] of 0.01 µg/mL.
Turning to `COC(=O)[C@@H]1CSCc2c(O)cc(OC)c(C)c2C(=O)OCCCCCCC(=O)N1`, the MIC with Staphylococcus aureus [2] and with Staphylococcus aureus [3] was above 64 mg/L each time. This molecule also registered an MNEC in assay [1] above 1 µg/mL.
Take `COC(=O)[C@@H]1CSCc2c(N)cccc2C(=O)OCC(NC(=O)[C@H](CO)NC(=O)OC(C)(C)C)C(=O)N1` (stereo partly drawn): the MIC in the assay with Micrococcus luteus and against Neisseria meningitidis was above 128 mg/L in each case. Moreover, the MNEC in assay [1] was above 100 µg/mL.
`COC(=O)[C@@H]1CSCc2c(O)cc(OC)c(C)c2C(=O)OCCC/C(S)=N/1`: the MIC in the assay on Staphylococcus aureus [2] stood at 2 mg/L (≈ 4.84 µM); in the assay with Staphylococcus aureus [3], 4 mg/L (≈ 9.67 µM). The molecule further yielded an MNEC in assay [1] of 0.4 µg/mL.
As for `COC(=O)[C@@H]1CSCc2c(O)cccc2C(=O)OCC(NC(=O)[C@H](CO)NC(=O)OC(C)(C)C)C(=O)N1` (stereo partly drawn), the values for the MIC in the assay on Micrococcus luteus and in the assay on Neisseria meningitidis were 64 mg/L (≈ 118 µM) and 32 mg/L (≈ 59.1 µM), respectively. In assay [1], this molecule had an MNEC of 0.4 µg/mL.
Take `COC(=O)[C@@H]1CSCc2c(O)cc(OC)c(C)c2C(=O)OCC(=O)N1`: the MIC in the assay on Staphylococcus aureus [2] and in the assay on Staphylococcus aureus [3] was above 64 mg/L each time. Further, the MNEC in assay [1] was above 1 µg/mL.
As to `COC(=O)[C@@H]1CSCc2c(O)cc(O)c(C)c2C(=O)OC[C@H](N)C(=O)N1`, the MIC against Micrococcus luteus and against Staphylococcus aureus [4] was above 64 mg/L throughout. In assay [1], this molecule came in with an MNEC of 1 µg/mL.
`COC(=O)[C@@H]1CSCc2c(O)cc(O)c(C)c2C(=O)OC[C@H](NC(=O)OC(C)(C)C)C(=O)N1`: the MIC against Micrococcus luteus and against Neisseria meningitidis was 128 mg/L (≈ 264 µM) in each case. The molecule also yielded an MNEC in assay [1] of 10 µg/mL.
Turning to `COC(=O)[C@@H]1CSCc2c(O)cc(OC)c(C)c2C(=O)OCCCCC/C(S)=N/1`, the MIC with Staphylococcus aureus [2] was found to be 16 mg/L (≈ 36.2 µM); in the assay on Staphylococcus aureus [3] it was 32 mg/L (≈ 72.5 µM). This molecule returned an MNEC in assay [1] of 0.5 µg/mL.
`C=CCNC(=O)[C@@H]1CSCc2c(O)cc(OC)c(C)c2C(=O)OC[C@H](NC(=O)OC(C)(C)C)C(=O)N1`: the MIC with Micrococcus luteus worked out at 8 mg/L (≈ 15.3 µM); against Neisseria meningitidis it was 4 mg/L (≈ 7.64 µM); with Staphylococcus aureus [4], 16 mg/L (≈ 30.6 µM); in the assay with Streptococcus pyogenes, 16 mg/L (≈ 30.6 µM). Also, the MNEC in assay [1] came out at 0.1 µg/mL.
In assay [1], `COc1cc(O)c2c(c1C)C(=O)OCCC/C(S)=N/[C@H](c1nc(C)no1)CSC2` had an MNEC of 0.004 µg/mL.
Consider `COC(=O)[C@@H]1CSCc2ccccc2C(=O)OCC(NC(=O)OC(C)(C)C)C(=O)N1` (stereo partly drawn), for which the MNEC in assay [1] was above 1 µg/mL.
For `COC(=O)[C@@H]1CSCc2c(O)cc(OC)c(C)c2C(=O)OCCCC(=O)N1`, the values for the minimum inhibitory concentration (MIC) with Staphylococcus aureus [2] and in the assay with Staphylococcus aureus [3] were 32 mg/L (≈ 80.5 µM) and 64 mg/L (≈ 161 µM), respectively. The molecule further returned an MNEC in assay [1] of 2 µg/mL.
In assay [1], `COc1cc(O)c2c(c1C)C(=O)CCCCC/C(S)=N/[C@H](c1nc(CNC(C)C)no1)CSC2.Cl` showed an MNEC of 0.002 µg/mL.
As to `Cc1c(O)cc(O)c2c1C(=O)OCC(NC(=O)OC(C)(C)C)C(=O)NCCSC2` (stereo not drawn), 32 mg/L (≈ 75 µM) was the least that counted as inhibitory against Micrococcus luteus (MIC). Moreover, in assay [1], the MNEC amounted to 1 µg/mL.
In the assay on Micrococcus luteus, `Cc1c(O)cc(O)c2c1C(=O)OCCC(=O)NCCSC2` showed an MIC above 128 mg/L. Moreover, the MNEC in assay [1] is 20 µg/mL.
In the case of `COC(=O)[C@@H]1CSCc2c(O)cc(O)cc2C(=O)OCC(NC(=O)OC(C)(C)C)C(=O)N1` (stereo partly drawn), the MIC against Micrococcus luteus and with Neisseria meningitidis was 128 mg/L (≈ 272 µM) throughout. The molecule also came in with an MNEC in assay [1] of 0.5 µg/mL.
Turning to `COC(=O)[C@@H]1CSCc2c(O)cc(OC)c(C)c2C(=O)OC[C@@H](C)C(=O)N1`, the MIC in the assay on Micrococcus luteus was 64 mg/L (≈ 161 µM); against Neisseria meningitidis it was 64 mg/L (≈ 161 µM); with Staphylococcus aureus [4], above 64 mg/L; in the assay with Streptococcus pyogenes it was above 64 mg/L. The molecule further came in with an MNEC in assay [1] of 4 µg/mL.
